Data published in ChEMBL document CHEMBL4680340, “Discovery and structure activity relationship of glyoxamide derivatives as anti-hepatitis B virus agents” (Bioorg Med Chem, 2021).
pEC50: −log10 of the molar value.

Key:
[1] = Cytotoxicity against African green monkey Vero cells assessed as reduction in cell viability by MTT assay; format: cell-based; settings: chlorocebus sabaeus
Hepatitis B virus = experiment: Antiviral activity against Hepatitis B virus infected in human HePAD38 cells assessed as reduction in viral DNA replication incubated for 7 days by RT-PCR analysis; format: functional, organism-based; settings: HePAD38, 168 h; for EC90: time 7 day
Summary of the method: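 HepAD38 cells seeded and held 2 days at 37 °C, 5% CO2, then washed with PBS; compounds added in duplicate at various concentrations in tetracycline-free medium (from 40 mM stocks). Day 7: total DNA extracted, HBV DNA quantified by real-time PCR; ΔCT against untreated tetracycline-free control; EC50 and EC90 computed.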

[2] = Cytotoxicity against human CEM cells assessed as reduction in cell viability by MTT assay; format: cell-based; settings: CEM (CCRF-CEM) cells
[3] = Cytotoxicity against human HepG2 cells assessed as reduction in cell viability by MTT assay; format: cell-based
[4] = Cytotoxicity against human PBMC cells assessed as reduction in cell viability by MTT assay; format: cell-based
[5] = Therapeutic index, ratio of CC50 for human HepG2 cells to IC50 for Hepatitis B virus infected in human HePAD38 cells; format: toxicity, cell-based; settings: read-out: Ratio CC50/IC50

Row | SMILES | CC50 [1] [µM] | pEC50 (Hepatitis B virus) | EC90 (Hepatitis B virus) [µM] | CC50 [2] [µM] | CC50 [3] [µM] | CC50 [4] [µM] | selectivity ratio [5]
1 | Cn1cc(C(=O)C(=O)NOC2CCCC2)cc1C(=O)Nc1ccc(F)c(F)c1 | 80.1 | 6.25 | 2.95 | 37.9 | > 100 | ≥ 100 | –
2 | O=C(Nc1ccc(F)c(F)c1)c1cc(S(=O)(=O)N2CC(F)(F)C2)ccc1F | – | 5.92 | 6.3 | – | – | – | –
3 | C#CCNC(=O)C(=O)c1c(C)c(C(=O)Nc2ccc(F)c(F)c2)n(C)c1C | 46.4 | 8.52 | 0.014 | > 100 | > 100 | > 100 | > 33300
4 | C=CCNC(=O)C(=O)c1cc(C(=O)Nc2ccc(F)c(F)c2)n(C)c1 | 68.1 | 7.05 | 3.05 | > 100 | > 100 | > 100 | –
5 | Cc1c(C(=O)C(=O)Nc2nccs2)c(C)n(C)c1C(=O)Nc1ccc(F)c(F)c1 | > 100 | 8.22 | 0.03 | 26.8 | 83.9 | > 100 | –
6 | Cc1c(C(=O)C(=O)N2CCN(C)CC2)c(C)n(C)c1C(=O)Nc1ccc(F)c(F)c1 | ≥ 100 | 8.30 | 0.1 | 24.7 | 95.4 | ≥ 100 | –
7 | C#CCNC(=O)C(=O)c1cc(C(=O)Nc2ccc(F)c(F)c2)n(C)c1 | 89 | 5.25 | > 10 | 70.3 | > 100 | 57.9 | –
8 | Cc1c(C(=O)C(=O)Nc2nc3ccccc3[nH]2)c(C)n(C)c1C(=O)Nc1ccc(F)c(F)c1 | 46.9 | 6.68 | 3.44 | 35.8 | 74.9 | 90 | –
9 | Nc1ccn([C@@H]2CS[C@H](CO)O2)c(=O)n1 [LAMIVUDINE] | > 100 | 6.39 | 1.65 | > 100 | > 100 | > 100 | –
10 | Cn1cc(C(=O)C(=O)Nc2ccccc2)cc1C(=O)Nc1ccc(F)c(F)c1 | 13.4 | 7.10 | 1.8 | > 100 | > 100 | > 100 | –
11 | Cc1c(C(=O)C(=O)Nc2ccccn2)c(C)n(C)c1C(=O)Nc1ccc(F)c(F)c1 | > 100 | 8.40 | 0.06 | 14.6 | 83.7 | > 100 | –
12 | Cc1c(C(=O)C(=O)NCc2nccn2C)c(C)n(C)c1C(=O)Nc1ccc(F)c(F)c1 | 50.6 | 8.00 | 0.17 | 46.9 | 34.7 | > 100 | –
13 | Cc1c(C(=O)C(=O)NCc2ccccn2)c(C)n(C)c1C(=O)Nc1ccc(F)c(F)c1 | 9.6 | 6.80 | 2.02 | 38.4 | 7.2 | > 100 | –
14 | Cn1cc(C(=O)C(=O)NCc2ccccc2)cc1C(=O)Nc1ccc(F)c(F)c1 | 62.4 | 6.39 | 7.95 | > 100 | > 100 | > 100 | –
15 | CCN(CC)C(=O)C(=O)c1c(C)c(C(=O)Nc2ccc(F)c(F)c2)n(C)c1C | > 100 | 6.24 | 5.64 | 16.8 | 89.9 | 91.7 | –
16 | Cn1cc(C(=O)C(=O)N2CCOCC2)cc1C(=O)Nc1ccc(F)c(F)c1 | 41.9 | 5.96 | 4.62 | > 100 | 93.9 | > 100 | –
17 | CCOC(=O)C1=C(CN2CCOCC2)NC(c2nccs2)=NC1c1ccc(F)cc1Br (centres undefined) | – | 7.10 | 0.28 | – | – | – | –
18 | Cn1cc(C(=O)C(=O)NCC#N)cc1C(=O)Nc1ccc(F)c(F)c1 | 91.4 | 5.29 | 10 | > 100 | > 100 | > 100 | –
19 | C=C1[C@H](CO)[C@@H](O)C[C@@H]1n1cnc2c(=O)[nH]c(N)nc21 | > 100 | 9.22 | 0.011 | > 100 | > 100 | 15.7 | –
20 | Cn1cc(C(=O)C(=O)Nc2nccs2)cc1C(=O)Nc1ccc(F)c(F)c1 | 31.2 | 6.33 | 4.1 | > 100 | > 100 | > 100 | –
21 | Cn1cc(C(=O)C(=O)N2CC(F)(F)C2)cc1C(=O)Nc1ccc(F)c(F)c1 | > 100 | 5.42 | 9.67 | > 100 | > 100 | > 100 | –
